In ChEMBL document CHEMBL3758141, “Cytotoxic C20 Diterpenoid Alkaloids from the Australian Endemic Rainforest Plant Anopterus macleayanus” (J Nat Prod, 2015):

Experiments:
[1] = Cytotoxicity against human DuCaP cells after 72 hrs by AlamarBlue end point assay; type: functional, cell-based
How it was run: (§1)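 Cells in phenol-red-free RPMI-1640 at 37 °C, 5% CO2, with 5% FBS (DuCaP 10% FBS). Seeded per well for 24 h: LNCaP 4000, C4-2B 3000, DuCaP 15 000, BPH-1 3000, WPMY-1 2000. Compounds in DMSO were diluted in medium (final DMSO 0.3%). After 72 h, metabolic activity was read by AlamarBlue. Controls were a DMSO equivalent and vinblastine 25 nM.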

[2] = Cytotoxicity against human BPH1 cells after 72 hrs by AlamarBlue end point assay; type: cell-based; settings: BPH-1, 72 h; how it was run: as §1
[3] = Cytotoxicity against human WPMY-1 cells after 72 hrs by AlamarBlue end point assay; type: cell-based; settings: WPMY-1, 72 h; how it was run: as §1
[4] = Cytotoxicity against human C4-2B cells after 72 hrs by AlamarBlue end point assay; type: functional, cell-based; settings: LNCaP C4-2B; how it was run: as §1
[5] = tested on: LNCaP; assay: Cytotoxicity against human LNCAP cells after 72 hrs by AlamarBlue end point assay; type: functional, cell-based; how it was run: as §1
[6] = tested on: LNCaP; assay: Cytotoxicity against human LNCAP cells assessed as decrease in cell confluence measured every 2 hrs for 72 hrs by real-time live-cell imaging analysis relative to DMSO control; type: functional, cell-based
How it was run: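 LNCaP cells in phenol-red-free RPMI-1640 with 5% FBS were seeded at 4000 per well for 24 h. They were then treated with compounds diluted from DMSO (final DMSO 0.3%). The IncuCyte live-cell imager took images every 2 h for 72 h, and growth was tracked as increasing confluence. Controls were a DMSO equivalent and vinblastine 25 nM.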

[7] = tested on: LNCaP; assay: Selectivity index, ratio of IC50 for human WPMY-1 cells to IC50 for human LNCAP cells; type: functional
[8] = tested on: LNCaP; assay: Selectivity index, ratio of IC50 for human BPH1 cells to IC50 for human LNCAP cells; type: functional

For `CC[C@]1(O)C[C@@H]2CN(CCc3c([nH]c4ccccc34)[C@@](C(=O)OC)(c3cc4c(cc3OC)N(C)[C@H]3[C@@](O)(C(=O)OC)[C@H](OC(C)=O)[C@]5(CC)C=CCN6CC[C@]43[C@@H]65)C2)C1` [VINBLASTINE], the IC50 [1] was 3.7 nM, the IC50 [2] was 3.8 nM and the IC50 [3] was 4.2 nM. It also gave an IC50 [4] of 2.4 nM and an IC50 [5] of 3.2 nM.

Work on `C=C1C[C@@]23[C@H]4[C@H](OC(=O)/C(C)=C/CO)[C@H](OC(=O)/C(C)=C/C)[C@@H]1[C@@H]2C1N(C)C[C@]2(C)C[C@H](O)C[C@@]14[C@]2(O)[C@@H](O)[C@@H]3O` (stereo partly drawn) yielded an IC50 [1] of 70.7 nM, an IC50 [2] of 134 nM and an IC50 [3] of 155 nM. The IC50 [4] was 135 nM and the IC50 [5] was 72.6 nM.

With `C=C1C[C@]23C[C@H](OC(C)=O)[C@]4(O)[C@@]5(C)C[C@H](O)C[C@]46C([C@H]2[C@H]1[C@@H](OC(=O)/C(C)=C/C)[C@@H](OC(=O)/C(C)=C/CO)[C@H]36)N(C)C5` (stereo partly drawn) the IC50 [1] was 9.9 nM, the IC50 [2] was 11.4 nM and the IC50 [3] was 9.6 nM. For the same compound, the IC50 [4] was 7 nM and the IC50 [5] was 10.9 nM.

`C=C1C[C@]23C[C@H](O)[C@]4(O)[C@@]5(C)C[C@H](O)C[C@]46C([C@H]2[C@H]1[C@@H](OC(=O)/C(C)=C/C)[C@@H](OC(=O)c1ccccc1)[C@H]36)N(C)C5` (stereo partly drawn) showed an IC50 [1] of 154 nM, an IC50 [2] of 236 nM and an IC50 [3] of 140 nM. The IC50 [4] was 205 nM and the IC50 [5] was 190 nM.

`C=C1C[C@@]23[C@H]4[C@H](OC(=O)c5ccccc5)[C@H](OC(=O)/C(C)=C/C)[C@@H]1[C@@H]2C1N(C)C[C@]2(C)C[C@H](O)C[C@@]14[C@]2(O)[C@@H](O)[C@@H]3O` (stereo partly drawn) showed an IC50 [1] of 4.1 nM, an IC50 [2] of 9.2 nM and an IC50 [3] of 4.9 nM. The IC50 [4] was 5.2 nM and the IC50 [5] was 6.7 nM.

Work on `C=C1C[C@@]23[C@H]4[C@H](OC(=O)/C(C)=C/C)[C@H](OC(=O)/C(C)=C/C)[C@@H]1[C@@H]2C1N(C)C[C@]2(C)C[C@H](O)C[C@@]14[C@]2(O)[C@@H](O)[C@@H]3O` (stereo partly drawn) yielded an IC50 [1] of 55.7 nM, an IC50 [2] of 64.3 nM and an IC50 [3] of 86 nM. It also gave an IC50 [4] of 93.8 nM and an IC50 [5] of 50.8 nM.

For `C=C1C[C@]23C[C@H](O)[C@]4(O)[C@@]5(C)C[C@H](O)C[C@]46C([C@H]2[C@H]1[C@@H](OC(=O)/C(C)=C/C)[C@@H](OC(=O)/C(C)=C/CO)[C@H]36)N(C)C5` (stereo partly drawn), the IC50 [1] was 355 nM, the IC50 [2] was 177 nM and the IC50 [3] was 328 nM. The IC50 [4] was 340 nM and the IC50 [5] was 379 nM.

For `C=C1C[C@]23C[C@H](O)[C@]4(O)[C@@]5(C)C[C@H](O)C[C@]46C([C@H]2[C@H]1[C@@H](OC(=O)/C(C)=C/C)[C@@H](OC(=O)/C(C)=C/C)[C@H]36)N(C)C5` (stereo partly drawn), the IC50 [1] was 86.9 nM, the IC50 [2] was 29.6 nM and the IC50 [3] was 48.2 nM. The IC50 [4] was 45 nM and the IC50 [5] was 27.2 nM.

In the case of `C=C1C[C@]23C[C@H](OC(C)=O)[C@]4(O)[C@@]5(C)C[C@H](O)C[C@]46C([C@H]2[C@H]1[C@@H](OC(=O)/C(C)=C/C)[C@@H](OC(=O)/C(C)=C/C)[C@H]36)N(C)C5.O=C(O)C(F)(F)F` (stereo partly drawn), the Activity [6] is reported as “Dose-dependent effect”, the IC50 [1] is reported as 8.7 nM and the IC50 [2] is reported as 11.5 nM. The IC50 [3] was 6.6 nM, the Ratio IC50 [7] was 2.1 and the IC50 [4] was 6.2 nM. For the same compound, the Ratio IC50 [8] was 3.7 and the IC50 [5] was 3.1 nM.
